Source: article PMC9237582 (Asian Journal of Pharmaceutical Sciences, 2022)

Columns and labels:
[1] = cited from earlier work
[2] = Preliminary pharmacokinetic study in plasma; assay type: in vivo, rat
Summary of the method: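 Male Sprague–Dawley rats (200 ± 20 g, n = 6/group). Dose 10 mg/kg as Sal B, by intratracheal powder insufflation or iv solution. Suborbital blood was taken into heparin at 0.033–12 h, and plasma was spun 10 min at 4 °C. Ascorbic acid, internal standard and HCl were added, then ethyl acetate extraction. Dried extract was reconstituted in methanol-water 80:20 for UPLC-MS/MS; parameters came from concentration-time data.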

[3] = Lung tissue distribution study; assay type: in vivo, rat
Summary of the method: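 Male Sprague–Dawley rats (200 ± 20 g), fasted 12 h. Dose 10 mg/kg as Sal B, given either as dry powder or as iv solution. Powder was insufflated intratracheally under chloral hydrate anaesthesia (three 1.5 ml air pushes). Lungs were collected at 0.033–12 h (9 time points, n = 3 each) and homogenised 1:5 (g/ml) in iced saline. Homogenates were processed as for plasma and quantified by UPLC-MS/MS.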

[4] = system: bleomycin-induced rat model of IPF; assay: Preliminary pharmacodynamics in bleomycin-induced rat model of IPF; assay type: in vivo; settings: Day 29, vs bleo group; same dosing
Summary of the method: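 Male Sprague–Dawley rats under chloral hydrate anaesthesia received intratracheal bleomycin (5 mg/kg in 0.1 ml saline), then were held upright and rotated 5 min; controls got saline. From day 1, test powder was insufflated at 10 mg/kg as Sal B once daily for 28 d. Comparators: same dose iv, reference drug intragastric 31.5 mg/kg, or air. On day 29, right lung lavaged (3× cold saline); left lung stored −80 °C for Hyp.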

[5] = system: NIH-3T3 mouse embryonic fibroblasts; assay: MTT assay; assay type: cell-based; settings: NIH3T3, 48 h
Summary of the method: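 NIH-3T3 cells were grown in high-glucose DMEM with 10% FBS and penicillin/streptomycin at 37 °C, 5% CO2, in 96-well format. Test compound was given at 25–200 µg/ml and a reference drug at 0.25–10 µM, for 48 h. MTT (5 mg/ml) was added for 4 h, dissolved in DMSO, and absorbance read at 490 nm.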

[6] = system: NIH-3T3 cells; assay: Scratch test, TGF-β1-induced cell migration; assay type: cell-based, mouse; settings: TGF-β1 5 ng/ml, 48 h; vs TGF-β1 group
Summary of the method: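 NIH-3T3 fibroblasts were seeded in 12-well format, cultured 24 h, then scratched. After 24 h synchronisation, TGF-β1 (5 ng/ml) was added with test compound, SB431542 or a reference drug, and incubated 48 h. Wounds were photographed under an inverted microscope at 0, 24 and 48 h after drug addition.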

[7] = Sal B in rat plasma, 10 mg/kg as Sal B, iv solution or pulmonary DPI, n = 6
[8] = male, Sprague-Dawley, rat, plasma, iv, 10 mg/kg
[9] = Sal B in rat lung tissue, 10 mg/kg as Sal B, iv solution or pulmonary DPI, n = 3
[10] = male, Sprague-Dawley, rat, lung tissue, iv, 10 mg/kg

| Compound | Hyp content in lung tissue homogenate [4] | IFN-γ content in BALF [4] | IL-1β content in BALF [4] | IL-4 content in BALF [4] | IL-6 content in BALF [4] | IL-18 content in BALF [4] | MDA content in lung tissue homogenate [4] | SOD activity in lung tissue homogenate [4] | TGF-β1 protein content in BALF [4] | serum MPO content [4] | effect on TGF-β1-induced cell migration [6] | also measured |
| --- | --- | --- | --- | --- | --- | --- | --- | --- | --- | --- | --- | --- |
| O=C(/C=C/c1ccc(O)c2c1[C@H](C(=O)O[C@H](Cc1ccc(O)c(O)c1)C(=O)O)[C@@H](c1ccc(O)c(O)c1)O2)O[C@H](Cc1ccc(O)c(O)c1)C(=O)O [Sal B, Salvianolic acid B] | significantly lower | not significantly different | significantly decreased | not significantly different | significantly decreased | significantly decreased | significantly reduced | increased significantly | significantly decreased | significantly reduced | – | absolute bioavailability of Sal B in previous studies [1]: 19.15%±7.44%; Cl/F [2, 7]: 2.49 ± 0.47 L/h/kg; Lz (elimination of phase slope) [2, 7]: 0.45 ± 0.07 h⁻¹; Vz/F [2, 7]: 5.62 ± 1.47 L/kg; AUC(0-inf) [2, 8]: 6550 ± 1490 ng·h/mL; Cmax [2, 8]: 16400 ng/mL; MRT [2, 8]: 49.8 ± 6 min; Tmax [2, 8]: 1.98 min; half-life [2, 8]: 93.6 ± 16.8 min; AUC0-∞ [3, 9]: 1898.5 ± 134.03 ng·h/g; Cmax [3, 9]: 13,150.38±619.02 ng/g; Lz [3, 9]: 0.77 ± 0.04 h⁻¹; Cmax [3, 10]: 13200 ng/g; MRT [3, 10]: 11.4 min; Tmax [3, 10]: 1.98 min; half-life [3, 10]: 54 ± 3 min |
| COC(=O)c1ccc2c(c1)NC(=O)/C2=C(\Nc1ccc(N(C)C(=O)CN2CCN(C)CC2)cc1)c1ccccc1 [nidanib, nintedanib, reference compound] | significantly lower | significantly increased(P < 0.01) | significantly decreased | significantly decreased | significantly decreased | significantly decreased | significantly reduced | increased significantly | significantly decreased | significantly reduced | significantly inhibited the migration of NIH-3T3 cells in a concentration dependent manner | concentration with no significant effect on cell viability [5]: < 1 µM |
| NC(=O)c1ccc(-c2nc(-c3ccc4c(c3)OCO4)c(-c3ccccn3)[nH]2)cc1 [SB431542] | – | – | – | – | – | – | – | – | – | – | significantly inhibited | – |
